Sampled rows, rich in hits. Any-hit rate of the full collection: about 5.3%.
Calb FLC – C. albicans growth inhibition with fluconazole, primary screen, CaCi-2 strain, Alamar Blue fluorescence; C. albicans CaCi-2 (fluconazole-resistant clinical isolate) + fluconazole, 48 h; growth inhibition, % (no concentration beside the values); hit rate 0.57% among 300,000; AID 1979, 2009;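 active means growth inhibition above about 58% in most replicates, limit read from the data, passing the limit was not always enough; inconclusive means exactly half the replicates above a set limit; inactive means most replicates below a set limit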;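 further: all wells also contain fluconazole at 8 µg/ml as a sub-toxic cotreatment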
CSC inhib – cancer stem cell viability inhibitors, primary screen, luminescence. inhibition, % at 7.5 µM. cancer stem cell-like cells viability. hit rate 1.1% among 300,000; in the data active means inhibition above about 75%; inconclusive means no clear call, values can overlap the other calls; tested in HMLE shEcad cells
Beta cell apopt – inhibitors of cytokine-induced beta cell apoptosis, primary screen, luminescence | INS-1E cytokine-induced death, ATP luminescence, 48 h; percent of positive-control rescue, neutral wells zero | protection from apoptosis, % (concentration not given with the values) | hit rate 0.8% among 300,000 | AID 435005, 2010;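 active means Every replicate reaches about 75%, or at least half do and their mean reaches it too, limit read from the data; inconclusive means At least half of replicates reach the limit but their mean does not; inactive means Under half of replicates reach the limit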;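 further: higher means more ATP so stronger rescue from cytokine killing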
NLRP3 yeast inh – NALP3 inflammasome inhibitors in reconstituted yeast, primary screen, luminescence, uHTS | Yeast reconstituted NLRP3/ASC/caspase-1, beta-gal luminescence, 24 h | inhibition, % at 10 µM | hit rate 0.39% among 330,000 | AID 2825, 2010;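 active means inhibition of 50% or more; inactive means inhibition below 50%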
Mdm2 MdmX PPI – inhibitors of human Mdm2-MdmX association, primary screen, cell-based, luminescence, split luciferase, SaOS-2, uHTS | SaOS-2 split-luciferase Mdm2/MdmX complementation | inhibition, % at 8 µM | hit rate 3% among 330,000;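 active means inhibition of at least 50% at 8 µM in the primary screen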
Target sequence (O15151 whole entry, looked up): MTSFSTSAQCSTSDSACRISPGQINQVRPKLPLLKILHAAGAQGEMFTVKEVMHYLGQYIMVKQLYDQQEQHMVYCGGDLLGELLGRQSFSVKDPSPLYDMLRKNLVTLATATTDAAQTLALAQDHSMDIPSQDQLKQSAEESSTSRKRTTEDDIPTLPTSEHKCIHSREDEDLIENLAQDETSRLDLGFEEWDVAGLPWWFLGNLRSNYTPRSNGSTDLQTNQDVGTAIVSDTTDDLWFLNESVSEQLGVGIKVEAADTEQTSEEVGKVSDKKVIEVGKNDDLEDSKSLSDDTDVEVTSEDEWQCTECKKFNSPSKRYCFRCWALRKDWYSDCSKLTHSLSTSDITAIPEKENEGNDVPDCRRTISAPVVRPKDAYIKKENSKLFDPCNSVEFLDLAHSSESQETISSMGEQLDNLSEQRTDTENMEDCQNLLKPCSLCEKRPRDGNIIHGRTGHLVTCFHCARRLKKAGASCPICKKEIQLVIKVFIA
Target sequence (Q00987 whole entry, looked up): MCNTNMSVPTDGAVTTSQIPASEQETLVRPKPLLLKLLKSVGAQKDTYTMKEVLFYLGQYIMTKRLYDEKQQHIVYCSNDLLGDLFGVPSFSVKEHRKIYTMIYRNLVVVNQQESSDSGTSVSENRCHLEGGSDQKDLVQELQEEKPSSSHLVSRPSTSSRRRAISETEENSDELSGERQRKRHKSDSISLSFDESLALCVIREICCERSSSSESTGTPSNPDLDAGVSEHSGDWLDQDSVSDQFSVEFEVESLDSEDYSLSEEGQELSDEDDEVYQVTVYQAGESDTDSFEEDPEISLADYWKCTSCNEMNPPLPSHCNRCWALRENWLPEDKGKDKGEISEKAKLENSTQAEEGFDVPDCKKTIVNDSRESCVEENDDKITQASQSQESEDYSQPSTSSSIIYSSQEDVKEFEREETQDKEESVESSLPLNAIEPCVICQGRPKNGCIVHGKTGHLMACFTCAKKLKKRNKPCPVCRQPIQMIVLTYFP
T cruzi inh – inhibitors of intracellular T. cruzi growth, primary screen, luminescence, NIH3T3 host cells | inhibition, % (test concentration not listed) | AID 1885, 2009 | hit rate 1.4% among 300,000 | T. cruzi beta-gal in NIH3T3, 90 h;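 active means mean inhibition across valid replicates above about 55%, limit read from the data; inconclusive means mean below that limit but half or more replicates reach it; inactive means mean below it, under half of replicates reach it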;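 further: signal also drops with host cell toxicity which is not excluded here; higher percent means less beta-gal luminescence so fewer parasites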
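Read-out: Parasite load inhibition, % | Test system: Mouse NIH/3T3 fibroblasts infected with β-gal-expressing T. cruzi Tulahuen C4 | Amount: 5,000 cells/well | Medium: DMEM, 2% fetal bovine serum | Signal: GalScreen β-gal luminescence, detergent lysis, 60 min | Timing: 3 h attach, ≥90 h co-culture | Also added: Tulahuen C4 trypomastigotes, 5000/well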
Mdm2-MdmX conf – Mdm2-MdmX complex disruptors, retested hits, confirmation, luminescence, single concentration; shares compounds with Mdm2 MdmX PPI; Mdm2-MdmX binding, luminescent assay; inhibition, % at 8 µM; hit rate 55% among 10,000; AID 489028, 2010; in the data active means inhibition above about 40%
FLuc counter – full-length luciferase signal inhibition, confirmation, counter-screen for Mdm2/MdmX interaction inhibitor project, cell-based, single concentration, SaOS-2; shares compounds with Mdm2 MdmX PPI; SaOS-2 full-length luciferase counterscreen, luminescence; inhibition, % at 8 µM; hit rate 77% among 6,200;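 active means mean inhibition at 8 µM reaching about 37%, which flags the compound as non-specific, limit read from the data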;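 further: p53-null SaOS-2 cells with luciferase driven by a doxycycline-inducible promoter; compound on cells about two nights before reading with doxycycline added after day one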
Of the large screens only hits and unclear results are named; the others gave an inactive call (follow-up assays come after a bar, where shown).

COc1ccc2c(c1)C(=O)CC(O)(C(F)F)O2 (centres undefined)	none
CCN1C(=O)/C(=C/C=C2/CCCN2C)OC1=S	none
COc1cc(C(=O)N/N=C/c2ccc(OC(=O)c3ccccc3Cl)cc2)ccc1O	none
Cc1nc(NC(=O)c2oc3ccccc3c2C)sc1C(=O)N(C)C	none
Cc1ccc(Oc2c(C(N)=O)cc([N+](=O)[O-])cc2[N+](=O)[O-])cc1	CSC inhib active, Mdm2 MdmX PPI 95 | Mdm2-MdmX conf 95 | FLuc counter 52
COc1cc([N+](=O)[O-])cc(/C=N/NC(=O)c2ccc(C)nc2)c1O	Mdm2 MdmX PPI 67 | Mdm2-MdmX conf 54 | FLuc counter 81
CCS(=O)(=O)Nc1ccc(C2=NN(C(=O)c3ccco3)C(c3ccco3)C2)cc1 (centres undefined)	Mdm2 MdmX PPI 53 | Mdm2-MdmX conf 74 | FLuc counter 56
O=C(O/N=C(\c1ccccc1)c1ccccn1)c1cccc2ccccc12	Mdm2 MdmX PPI 87 | Mdm2-MdmX conf inactive
Cc1ccc(C)c(N2CCN(CCCNC(=O)Cn3cccc3C(=O)c3ccccc3)CC2)c1	Mdm2 MdmX PPI 59.3 | Mdm2-MdmX conf inactive
COc1ccc(-c2cc(C(=O)N(C)CC(=O)Nc3ccccc3Br)c3ccccc3n2)cc1OC	Mdm2 MdmX PPI 56 | Mdm2-MdmX conf 49 | FLuc counter 80
O=C(NC(N1CCOCC1)C(Cl)(Cl)Cl)c1ccccc1Cl (centres undefined)	none
Cn1nnnc1Sc1ncnc2scc(-c3ccc(Cl)cc3)c12	CSC inhib 83, Mdm2 MdmX PPI 100 (no result: Calb FLC, T cruzi inh) | Mdm2-MdmX conf 99 | FLuc counter 52
Cc1cccc(NC(=O)CN2C(=O)S/C(=C\c3ccccn3)C2=O)c1	Mdm2 MdmX PPI 84 | Mdm2-MdmX conf inactive
O=c1[nH]c2cc3c(cc2cc1CN(CCO)S(=O)(=O)c1ccccc1)OCCO3	none
CCCS(=O)(=O)c1c(S(=O)(=O)CCC)c2c(C)cccn2c1C(=O)N/N=C/c1cc(O)cc(O)c1	CSC inhib 132.5, Mdm2 MdmX PPI 58.2 | Mdm2-MdmX conf 57.0 | FLuc counter 37.0
CC(C)c1ccc(NC2CCCN(C(=O)c3ccnn3C)C2)cc1 (centres undefined)	none
Cn1cc(CN2CCC(n3nccc3NC(=O)c3ccccc3Cl)CC2)c2ccccc21	none
CC(NCCC(Cc1ccccc1)c1ccco1)c1ccccc1 (centres undefined)	none
Fc1cc(NC(=S)NCc2ccc(CNC(=S)Nc3ccc(Cl)c(F)c3)cc2)ccc1Cl	Mdm2 MdmX PPI 50 | Mdm2-MdmX conf inactive
C/C(=N\NC(=S)Nc1ccc(C)c(C)c1)c1ccc(N2CCOCC2)cc1	none
COc1cccc(C(=O)Oc2c(Br)cc(Br)cc2/C=N/NC(=O)c2cc(C)[nH]n2)c1	Beta cell apopt 81, Mdm2 MdmX PPI 59, T cruzi inh 61 | Mdm2-MdmX conf 55 | FLuc counter inactive
Cn1nnnc1Sc1c(Cl)cccc1[N+](=O)[O-]	none
COc1cc(C=C(c2nc3ccccc3s2)c2nc3ccccc3s2)cc(OC)c1O	none
CC(Sc1nnc(Nc2ccccc2)s1)C(=O)Nc1nc(-c2ccccc2)cs1 (centres undefined)	Mdm2 MdmX PPI 65.5 | Mdm2-MdmX conf 71.5 | FLuc counter 101.1
COc1ccccc1-c1cc(C(F)(F)F)nc(S(=O)(=O)CCCC(=O)NC(C)C)n1	Mdm2 MdmX PPI 100 | Mdm2-MdmX conf 97 | FLuc counter inactive
O=C(Nc1ccc(Oc2cccnc2)cc1)C1CCN(Cc2ccccc2F)CC1	none (no result: CSC inhib, Beta cell apopt)
C=CCn1c(COc2ccccc2OC)nc2ccccc21	none
Cc1ccc(NC(=O)CSc2nc3c([nH]c4ccccc43)c(=O)n2C)cc1	none

Assay outcomes as filed in PubChem BioAssay.
